# From ChEMBL document CHEMBL4513216, “Probing the Open Global Health Chemical Diversity Library for Multistage-Active Starting Points for Next-Generation Antimalarials” (ACS Infect Dis, 2020)
# Test: Toxicity liver stage against HepG2, at 10uM
# Type: cell-based
# Design: test concentration 10 uM, cell line HepG2-A16-CD81EGFP
# Conditions: human, HepG2-A16-CD81EGFP cells; read-out: INHIBITION
# In short: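 Uninfected HepG2-A16-CD81EGFP cells, 3 × 10^3 per well, 1536-well, plated on prespotted compound at 10 μM final, parasite-free screening media added to match infected plates; puromycin 10 μM positive, DMSO 0.5% negative; run in parallel with 48 h PbLuc assay at 37 °C, 5% CO2; viability by CellTiter-Glo luminescence, normalized to controls.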
row,Compound,cytotoxicity at 10 µM [%]
1,CC[C@H](C)[C@H](NC(=O)Cn1ccc2ccc(F)cc21)C(=O)OC,4.12
2,CCc1c(C)sc2c1c(N)nc(=O)n2CCN1CCCCC1,9.49
3,CCCc1cc(=O)[nH]c2nnc(SCC(=O)NC(C)(C)C)n12,9.57
4,CC(C)(C)S(=O)(=O)c1ccc(N2CCN(c3ccccc3)CC2)nn1,-4.81
5,CC(C)C(=O)N1CCC2(CC1)NC(=O)[C@H]1CN(Cc3cccnc3)C[C@H]12,-0.331
6,CC(=O)N1CCc2[nH]nc(C(=O)N3CCOCC3)c2C1,-7.37
7,O=C(C1CCCC1)N1C[C@H]2CNC[C@H]2C1,1.47
8,CN(C)CC(=O)N1CC2(CCN(S(=O)(=O)c3ccccc3)C2)C1,-6.34
9,CCS(=O)(=O)N1CCC2(CC(=O)N(c3ccccc3C)C2)C1 (stereo unspecified),2.82
10,CC(=O)N1[C@H](CN(C)C)C[C@@H]2CN(C(=O)c3ccsc3)CC[C@@H]21,-0.744
11,CC(C)NC(=O)c1ccc2c(c1)C(c1nc[nH]n1)CN2S(C)(=O)=O (stereo unspecified),-132
12,c1cc(CN2CCO[C@@H]3CNC[C@@H]32)co1,6.71
13,CS(=O)(=O)N1CCCC12CCCN(C(=O)c1ccc[nH]1)C2 (stereo unspecified),-145
14,CNC(=O)c1cc2c(nc1NC(C)C)CCNCC2,0.102
15,N#Cc1ccc(OC[C@]23COC[C@H]2CN(Cc2ccccn2)C3)nc1,-0.182
16,CCOCC(=O)N1CCn2cc(CN(C)Cc3ccco3)nc2C1,4.73
17,Cn1c(=O)c2sccc2n(CC(=O)Nc2cccc(Cl)c2)c1=O,5.86
18,Cc1noc(C)c1CN1CC2(CCN(C(=O)c3c[nH]cn3)C2)CC1=O (stereo unspecified),-5.23
19,O=C(c1ccn(COc2ccc(F)cc2)n1)N1CCCCCC1,9.84
20,COCCCNC(=O)c1cc(OC)c2ccoc2c1,16.9
21,CC(C)N1CCOC(c2ccnc(N(C)C)n2)C1 (stereo unspecified),-0.104
22,COc1ccccc1C1(O)CCCN(C(=O)c2ccnn2C(C)C)C1 (stereo unspecified),2.59
23,CC(=O)NCC(=O)N1CCOC(c2cccc(N)n2)C1 (stereo unspecified),-4.68

row,Compound,cytotoxicity at 10 µM [%]
1,Cc1noc(CN2CCN(C(C)C(=O)NCc3cccs3)CC2)n1 (stereo unspecified),17.2
2,Cc1noc(C)c1CN(C)c1nccc(C(F)(F)F)n1,-4.73
3,CC(C)(C)CC(=O)Nc1cnn(-c2ccccc2S(C)(=O)=O)c1,3.69
4,CCOc1cccc(NC(=O)c2cnc(C)cn2)n1,4.14
5,NC(=O)COc1cccc(Cn2cccn2)c1,-1.13
6,COCCOCC1CCN(C(=O)c2ccc3[nH]cnc3c2)C1 (stereo unspecified),-5.73
7,CN(Cc1cnn(C)c1)C(=O)Nc1cccnc1-n1cccn1,-1.32
8,CC(c1ccccc1)N(C)CC(=O)NCCC#N (stereo unspecified),3.52
9,COc1cccc(-c2cc(NCc3nccn3C)n(C)n2)c1,0.684
10,Cc1ccnc(NC(=O)c2ccc(F)c(S(=O)(=O)NC3CC3)c2)c1,10.4
11,CN(CCOc1ccc(C#N)cc1)CC1CC1,1.47
12,COc1c(C2CCCN2CC(=O)Nc2nccs2)c(C)nn1C (stereo unspecified),-2.38
13,NS(=O)(=O)CCN1CCN(c2ccccc2O)CC1,9.1
14,Cc1ccc(C(=O)N(Cc2ccc(F)cc2F)C2CC2)c(=O)[nH]1,-2.01
15,O=C(Cc1cccs1)NCC1(O)CCSCC1,-10.5
16,CCc1nc(CCNC(=O)NC2CC(=O)N(C(C)(C)C)C2)cs1 (stereo unspecified),-1.51
17,CC(C)(C)NC(=O)CN1CCCN(Cc2cc(C#N)ccc2F)CC1,-4.62
18,CCN(CC)c1ccc(NC(=O)N2CCc3sccc3C2)cn1,-5
19,Cc1ccc(Br)c(S(=O)(=O)NCc2ccnn2C)c1,0.67
20,CC(Nc1cccc(COCc2ccco2)c1)C(=O)NC(N)=O (stereo unspecified),-5.65
21,COc1cc(F)ccc1N(C)Cc1ccncc1,-3.64
22,CCS(=O)(=O)CCN(CC1CCCO1)C1CCCC1 (stereo unspecified),-3.52
23,CCCn1nc(C(=O)N2CCCC2c2noc(C)n2)ccc1=O (stereo unspecified),3.57

row,Compound,cytotoxicity at 10 µM [%]
1,CN(C(=O)CN1CCC(c2cc3ccccc3[nH]2)CC1)C(C)(C)C#N,6.24
2,CC(C)N(Cc1cnn(C)c1)CC1CCCN(S(C)(=O)=O)C1 (stereo unspecified),-21.4
3,Cc1nc(Cn2cc(I)cc(C)c2=O)oc1C,0.939
4,Cc1cccc(N2CCN(C(=O)CC3(O)CCCC3)C(C)C2)n1 (stereo unspecified),15.9
5,Cc1cc(N(C)C)nc(NCCn2cccn2)n1,5.65
6,COc1ccc(CCNC(=O)NC2CCCC2)cc1OC,-10.9
7,Cc1cc(NC(=O)NCCc2cccs2)n(C)n1,14.8
8,CCc1noc(C(C)N2CCN(c3ccc(C#N)cn3)CC2)n1 (stereo unspecified),4.78
9,CCc1c(C)nc(C)nc1N1C[C@@H](CN(C)CCN(C)C)[C@@H](CO)C1,-2.07
10,CCOc1ccc(CCCC(=O)N2CCC(C(=O)NC)C2)cc1C (stereo unspecified),1.85
11,N[C@@H]1CCN(Cc2ccc(-c3nc(-c4cccnc4)cc(=O)[nH]3)cc2)C1,9.48
12,COc1ccnc(N2Cc3cnc(C(C)(C)C)nc3C2)n1,-9.85
13,O=C1N(CCc2ccccc2)CCCC1(O)CNCc1ccc(F)cc1 (stereo unspecified),-1.24
14,O=C(CCc1cc2n(n1)CCCNC2)N1CCSCC1,8.55
15,CC/C=C(\C)CN1CCC(CNC(=O)c2ccc(=O)[nH]c2)CC1,8.06
16,CCC(Nc1nccc(C2CCCC2)n1)c1ncccc1C (stereo unspecified),-130
17,CC(C)Cc1cc(C(=O)NCCc2nnc(N)s2)n(C)n1,0.649
18,CC(C)(C)c1ncc2c(n1)CN(C(=O)C(C)(C)n1cccc1)C2,-120
19,CCc1nccc(CN2CCC(CNC(=O)c3occc3C)C2)n1 (stereo unspecified),6.95
20,CC(=O)c1ccc(N2CCC3(CCC(=O)N(C4CC4)C3)CC2)nc1,4.36
21,O=C(Cc1ccc(O)c(F)c1)N1CCN(CC2CC2)[C@@H]2CS(=O)(=O)C[C@@H]21,-2.06
22,COc1cc(NCC(O)CN2CCCCCC2)ncn1 (stereo unspecified),2.8
23,CN(CCO)c1nc(-c2ccccn2)nc2c1CCNC2,-4.12

row,Compound,cytotoxicity at 10 µM [%]
1,COC(=O)C1CCN(C(=O)c2cccc(NS(C)(=O)=O)c2C)CC1,-6.71
2,CCCC(=O)N1CCN(c2cc(-n3cnc(C)c3C)nc(C)n2)CC1,-1.89
3,COc1cc(F)c(CN2CCN(CC(C)C)C(=O)C2C)cc1OC (stereo unspecified),1.63
4,CCN1CCN(C[C@@H]2CN(c3ncccc3Cl)C[C@@H]2CO)CC1,-4.81
5,CCC(NC(=O)c1nn(C)cc1C(=O)O)c1ccc(C)cc1 (stereo unspecified),-3.42
6,CC1CCN(CCNC(=O)c2ccn(-c3ccccc3)n2)CC1,-5.99
7,Cc1cc(C)n(CC2CCCN2Cc2ncc(C(C)(C)C)o2)n1 (stereo unspecified),-1.64
8,O=C(CNC(=O)c1ccc2c(c1)CCC2)NCCNc1ncccn1,-6.5
9,Cc1ncsc1C(=O)NCCc1cccs1,-15.3
10,CCc1noc(C)c1C(=O)NCC(c1ccc(C)cc1)N(C)C (stereo unspecified),-5.57
11,CN(C)c1ccc(CNC(=O)Nc2ccc(S(C)(=O)=O)nc2)cc1,-2.48
12,Cc1ccc(NC2CCN(C(=O)c3cc(C)no3)CC2)nn1,-11.6
13,COCC(c1cccc(C(F)(F)F)c1)N(C)C(=O)c1cnccn1 (stereo unspecified),-11.7
14,Cc1nc(-c2ccsc2)ccc1C(=O)NCC(C)N1CCOCC1 (stereo unspecified),-3.92
15,CN(CC(=O)N1CCCC1c1cnn(C)c1)Cc1ccccc1 (stereo unspecified),-4.38
16,Cc1nc(C)n(CC2CCCCN2CC(=O)NC(C2CC2)C2CC2)n1 (stereo unspecified),-8.61
17,O=C(c1cccc2ncccc12)N1CCC(Nc2cccnn2)CC1,-14.7
18,CCc1ncc2c(n1)CN(CC(=O)Nc1cc(C)no1)CC2,-16.9
19,O=C(NCCNc1ncccn1)C1CC(=O)N(Cc2ccccc2)C1 (stereo unspecified),-16.2
20,COc1cccc(COCC(=O)N2CCCC(n3cncn3)C2)c1 (stereo unspecified),-21.1
21,Cc1cccnc1NC(=O)NC(C)Cn1cccn1 (stereo unspecified),-6.8
22,O=C(Cn1nc(-c2ccc(F)cc2)oc1=O)NCc1ccc(F)cc1,4.13
23,O=C(Nc1cnn(CCN2CCOCC2)c1)c1ccccn1,-14.5

row,Compound,cytotoxicity at 10 µM [%]
1,c1cnnc(N2CCCC2CNc2ncnc3c2CCC3)c1 (stereo unspecified),-0.626
2,Cc1cnn(CCNCc2cccnc2)c1,-0.265
3,CN1[C@@H](C(=O)NCC2CC2)C[C@H]2CN(Cc3cccc(C#N)c3)C[C@H]21,-8.22
4,O=C(NC1CCC1)[C@@H]1CCO[C@@H]2CCN(C3CCCC3)C[C@H]21,9.05
5,CNC(=O)N1CCc2cc(C(=O)N(C)C)c(NCC3CC3)nc2CC1,-0.395
6,Cn1ccc(C(=O)N2CCOC3(COCCN(CC4CC4)C3)C2)n1 (stereo unspecified),7.61
7,Cc1ccc(CN2CCC3(CCCC(=O)N3)CC2)s1,-3.45
8,Cc1cccc(CN2C(=O)CCC23CCN(C(=O)c2ccco2)CC3)n1,4.17
9,CN1CCO[C@H]2CN(C(=O)c3ccncc3F)C[C@H]21,-141
10,CCCS(=O)(=O)N1CCC2(CN(c3ccsc3)C(=O)CN2C)C1 (stereo unspecified),-21.1
11,Cc1ccc(CN2CCC3(CC2)CC3CN(C)Cc2cccnc2)o1 (stereo unspecified),-3.76
12,COCCN1CCC2(COCc3c(C)nc(N4CCOCC4)nc32)C1 (stereo unspecified),-130
13,O=C(CC1CCCC1)N1C[C@H](Oc2cccnc2)[C@H]2OCCC[C@H]21,3.82
14,Cc1ccc(CN2CCc3[nH]nc(C(=O)N4CCN(C)CC4)c3C2)o1,-8.19
15,CCN1C(=O)CCC12CCCN(Cc1ccc(F)cc1)CC2 (stereo unspecified),-0.861
16,CN1CCN(Cc2cccnc2)C2(CCN(Cc3ccoc3)C2)C1=O (stereo unspecified),-2.4
17,O=C(C1CCOCC1)N1C[C@H]2CC(OCc3ccccc3)C[C@H]2C1 (stereo partly specified),-5.59
18,O=C(NCC1CCC(c2ccnc3ncnn23)CC1)c1ccccn1 (stereo unspecified),3.64
19,COCCN1C(=O)[C@@H]2CC[C@H]1CN(Cc1nnc(-c3ccccc3)o1)C2,-4.94
